Paper PMC8448143 (Antimicrobial Agents and Chemotherapy, 2021)
“Also recorded” adds a separate entry of the source. Where two headings read alike, the source gives them in different places.

Key:
[1] = system: SARS-CoV-2 (2019-nCoV/USA-WA1/2020); assay: SARS-CoV-2 antiviral assay; format: cell-based; conditions: Vero E6 cells; CC50/EC50
[2] = system: SARS-CoV-2 (2019-nCoV/USA-WA1/2020); assay: SARS-CoV-2 antiviral assay; format: cell-based; conditions: for EC90: Severe acute respiratory syndrome coronavirus 2, in Homo sapiens, 48 h; for Selectivity index: CC50/EC50
[3] = system: SARS-CoV-2 (2019-nCoV/USA-WA1/2020); assay: SARS-CoV-2 antiviral assay; format: cell-based; conditions: for Selectivity index: Huh7.5 cells, CC50/EC50
[4] = in vitro; conditions: African green monkey
[5] = in vitro; conditions: human
[6] = system: SARS-CoV-2 (2019-nCoV/USA-WA1/2020); assay: SARS-CoV-2 antiviral assay; format: cell-based; conditions: for Selectivity index: Calu-3 cells, CC50/EC50
[7] = system: SARS-CoV-2 (2019-nCoV/USA-WA1/2020); assay: SARS-CoV-2 antiviral assay; format: cell-based; conditions: for Selectivity index: Caco-2 cells, CC50/EC50; for EC50 / EC90: Severe acute respiratory syndrome coronavirus 2, Caco-2, 48 h
[8] = system: human coronavirus 229E; assay: microbe, parasite or virus in culture; format: cell-based; conditions: MRC5, 72 h
[9] = Seven-day oral pharmacokinetics and tolerability in Syrian hamsters; format: in vivo
How it was run: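 Syrian hamsters in groups of 3 received vehicle or test compound by oral gavage every 12 h for 7 days, at 16.9 or 13.2 mg/kg body weight. Plasma levels of the prodrug and its nucleoside metabolite were followed after dosing. Animals were monitored for adverse clinical signs.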

[10] = in vitro; conditions: both, human, plasma
[11] = in vitro
[12] = in vitro; conditions: human; remark: listed apart in the source
[13] = in vitro; conditions: human; remark: listed apart in the source
[14] = in vitro; conditions: human; remark: listed apart in the source
[15] = ex vivo; cited from earlier work
[16] = in vivo, rhesus monkeys; cited from earlier work
[17] = system: SARS-CoV-2; conditions: Calu-3 2B4 cells; cited from earlier work
[18] = system: SARS-CoV-2; conditions: human alveolar epithelial (HAE) cells; cited from earlier work
[19] = cited from earlier work
[20] = Severe acute respiratory syndrome coronavirus 2, Huh7.5, 48 h
[21] = Severe acute respiratory syndrome coronavirus 2, Calu-3, 48 h

| Compound | Selectivity index [1] | EC90 [2] | EC50 [3] | Selectivity index [3] | EC50 [3, 20] | EC90 [3, 20] | CC50 [4] | CC50 [5] | Selectivity index ([2]; PSC-human lung cells) | Selectivity index [6] | EC50 [6, 21] | EC90 [6, 21] | Selectivity index [7] | EC50 [7] | EC90 [7] | EC50 [8] | EC90 [8] | CC50 [12] | CC50 [13] | CC50 [14] | further results |
| --- | --- | --- | --- | --- | --- | --- | --- | --- | --- | --- | --- | --- | --- | --- | --- | --- | --- | --- | --- | --- | --- |
| CCCCCCCCCCCCCCCCOCCCOP(=O)(O)OC[C@H]1O[C@@](C#N)(c2ccc3c(N)ncnn23)[C@H](O)[C@@H]1O [HDP-P-RVn, {(2R,3S,4R,5R)-5-(4-aminopyrrolo[2,1-f][1,2, 4]triazin-7-yl)-5-cyano-3,4-dihydroxytetrahydrofuran-2-yl}methyl [3-(hexadecyloxy)propyl] hydrogen phosphate] | >158 | 940 nM | 190 nM | >526 | < 200 nM | 400 nM | > 100000 nM | > 100000 nM |  |  |  |  |  |  |  |  |  |  |  |  |  |
| CCCCCCCCCCCCCCCCCCOC[C@H](COP(=O)(O)OC[C@H]1O[C@@](C#N)(c2ccc3c(N)ncnn23)[C@H](O)[C@@H]1O)OCc1ccccc1 [ODBG-P-RVn, {(2R,3S,4R,5R)-5-(4-aminopyrrolo[2,1-f][1,2, 4]triazin-7-yl)-5-cyano-3,4-dihydroxytetrahydrofuran-2-yl]methyl [(R)-2-(benzyloxy)-3-(octadecyloxy)propyl] hydrogen phosphate] | 699 | 260 nM |  | 449 | < 200 nM | 150 nM | 97900 nM |  | 410 | 327 | < 350 nM | 330 nM | 295 | 300 nM | 330 nM | 150 nM | 540 nM |  |  |  | tolerability ([9]; Syrian hamsters, oral gavage every 12 h for 7 days, 16.9 and 13.2 mg/kg): well tolerated; also recorded: well tolerated, and no adverse clinical signs were noted; plasma level of ODBG-P-RVn relative to its EC90 ([9]; Syrian hamsters, oral, at 12 h, days 1 and 7, EC90 in all cell lines studied): above the 90% effective concentration (EC90); also recorded: higher than the EC90; Tmax ([9]; Syrian, hamster, plasma, po): 1 h; half-life [10]: > 24 h; CC50 [11]: 61500 to 98200 nM |
| CCCCCCCCCCCCCCCCCCOCCOP(=O)(O)OC[C@H]1O[C@@](C#N)(c2ccc3c(N)ncnn23)[C@H](O)[C@@H]1O [ODE-P-RVn, {(2R,3S,4R,5R)-5-(4-aminopyrrolo[2,1-f][1,2, 4]triazin-7-yl)-5-cyano-3,4-dihydroxytetrahydrofuran-2-yl}methyl [2-(octadecyloxy)ethyl] hydrogen phosphate] | >333 | 700 nM | 190 nM | >526 | < 200 nM | 370 nM | > 100000 nM | > 100000 nM | >454 | 290 | < 350 nM | 640 nM | >129 | 770 nM | 1250 nM |  |  | > 100000 nM | 98700 nM | > 100000 nM | EC50 ([2]; PSC-human lung cells, […]): 220 nM; EC50 [6]: 340 nM |
| CCC(CC)COC(=O)[C@H](C)N[P@](=O)(OC[C@H]1O[C@@](C#N)(c2ccc3c(N)ncnn23)[C@H](O)[C@@H]1O)Oc1ccccc1 [RDV, remdesivir, reference compound] |  | 230 nM |  |  | 60 nM | 120 nM | 101000 nM |  |  |  | 230 nM | 310 nM |  | 170 nM | 280 nM | 40 nM | 260 nM |  |  |  | half-life (t1/2) in human plasma [15]: 1.15 h; persistence in plasma after intravenous infusion [16]: less than 2 h; EC50 [17]: 280 nM; EC50 [18]: 10 nM; persistence in plasma after intravenous infusion ([19]; in vivo, COVID-19 patients): less than 2 h; drop of plasma level after the intravenous infusion stopped ([19]; two patients with COVID-19, 1 h after the infusion stopped): > 90% |
| N#C[C@@]1(c2ccc3c(N)ncnn23)O[C@H](CO)[C@@H](O)[C@H]1O [RVn, remdesivir nucleoside, reference compound] |  | 2620 nM |  | >312 | 320 nM | 730 nM | > 100000 nM | > 100000 nM | >135 | >666 | 150 nM | 180 nM | >104 | 960 nM | 1750 nM |  |  | > 100000 nM | > 100000 nM | > 100000 nM |  |
